Assay results gathered from unrelated publications.
Compare with care: the assays were run in different laboratories.
Target: Dual specificity protein kinase CLK1 (CLK1, Homo sapiens, UniProt P49759)
Method: competition with immobilised ligand

Compound | assay | setting | remaining binding [%]
CN(CCCC(F)(F)F)c1nccc(-c2cnn3ncccc23)n1 | binding | 1 µM | 43
Cc1c(C(=O)O)cc(-c2ccc(C3CCNCC3)cc2)c2ccc(-c3ccc(C(F)(F)F)cc3)cc12 | binding | 1 µM | 100
COc1ncc2cc3ccccc3nc2c1C#N | cell-free assay | 5 µM | 98
O=C(Nc1c[nH]nc1C(=O)NC1CCNCC1)c1cc(F)cc(F)c1 | binding | 1 µM | 100
Nc1ncc2c(n1)-c1c([nH]c3ccc(C#CC4CC4)cc13)CCCC2 | binding | 1 µM | 100
C=CC(=O)N1CCC(C(=O)NCC(=O)N2CCN(c3nc(-c4cnc(N)nc4C(F)F)nc(N4CCOCC4)n3)CC2)CC1 | binding | 1 µM | 93
O=S(=O)(NC1CCC(c2cc(F)ccc2F)(S(=O)(=O)c2ccc(Cl)cc2)CC1)C(F)(F)F (centres unmarked) | cell-free assay | 1 µM | 78
O=C(c1ccc(Nc2ncc(Cl)c(-c3cc4ccccc4s3)n2)cc1)N1CCC(N2CCCC2)CC1 | binding | 1 µM | 3
CNC(=O)[C@@H]1CC[C@@H](n2c(-c3ccc4cnccc4c3)nc3ccc(C(=O)NCc4cccc(C(N)=O)c4)cc32)C1 | binding | 1 µM | 98
O=C(c1ccc(Nc2ncc(Cl)c(-c3ccc(Cl)s3)n2)cc1)N1CCC(N2CCCC2)CC1 | binding | 1 µM | 3.9
CN([C@@H]1CCc2c(CC(=O)O)c3cc(S(C)(=O)=O)ccc3n2C1)S(=O)(=O)c1ccc(F)cc1 | cell-free assay | 1 µM | 100
C[C@@H](c1ccc(-n2cnc3c(N)ncnc32)cc1)N1CCc2nn(C)c(Cc3ccccc3)c2C1=O | binding | 0.1 µM | 67
C[C@H](c1ccnc(Nc2nc3ccc(-c4cc(N(C)C)ncn4)cc3[nH]2)c1)N1CCN(C(=O)CC(F)(F)F)CC1 | cell-free assay | 0.1 µM | 90
Cc1cnc(Nc2ccc(C(=O)N3CCC(N4CCCC4)CC3)cc2)nc1-c1cc2ccccc2s1 | binding | 1 µM | 8.3
